ChEMBL document CHEMBL3046772, “Synthesis and antifeedant activity of new oxadiazolyl 3(2H)-pyridazinones” (2003)

Columns and labels:
Type in all cases: functional
Ostrinia furnacalis [1] = experiment: Antifeedant activity against fifth-instar larval stage of Ostrinia furnacalis (Asian corn borer) assessed as feeding deterrence index at 500 mg/kg after 24 hr by diet-choice assay
Outline: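 Newly moulted fifth-instar larvae offered artificial diet with compound added (dissolved in acetone, mixed into diet ingredients before preparation) at 500 mg/kg versus solvent-only control diet. Five replicates of 10 larvae. After 24 h, deterrency index (%) = [(C − T)/(C + T)] × 100, where C and T are amounts of control and treated diet eaten.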

Ostrinia furnacalis [2] = experiment: Antifeedant activity against fifth-instar larval stage of Ostrinia furnacalis (Asian corn borer) assessed as larval weight gain at 5 mg/kg after 5 days by diet-choice assay (reference value: 43.3 +/- 20.8 mg)
Ostrinia furnacalis [3] = experiment: Antifeedant activity against fifth-instar larval stage of Ostrinia furnacalis (Asian corn borer) assessed as larval weight gain at 20 mg/kg after 5 days by diet-choice assay (reference value: 43.3 +/- 20.8 mg)
Ostrinia furnacalis [4] = experiment: Antifeedant activity against fifth-instar larval stage of Ostrinia furnacalis (Asian corn borer) assessed as larval weight gain at 10 mg/kg after 5 days by diet-choice assay (reference value: 43.3 +/- 20.8 mg)

| SMILES | FDI (Ostrinia furnacalis [1]) [%] | Activity (Ostrinia furnacalis [2]) [mg] | Activity (Ostrinia furnacalis [3]) [mg] | Activity (Ostrinia furnacalis [4]) [mg] |
| --- | --- | --- | --- | --- |
| CC(C)(C)n1ncc(OCc2nnc(-c3ccccc3F)o2)c(Cl)c1=O | 41.34 | – | – | – |
| CC(C)(C)n1ncc(OCc2nnc(-c3cc(F)c(Cl)cc3Cl)o2)c(Cl)c1=O | 35.16 | – | – | – |
| CC(C)(C)n1ncc(OCc2nnc(-c3ccccc3)o2)c(Cl)c1=O | 57.61 | 42.3 | 6.6 | 16.2 |
| Cc1ccc(-c2nnc(COc3cnn(C(C)(C)C)c(=O)c3Cl)o2)cc1 | 4.28 | – | – | – |
| CC(C)(C)n1ncc(OCc2nnc(-c3ccc(F)cc3)o2)c(Cl)c1=O | 51.08 | – | – | – |
| CCc1ccc(-c2nnc(COc3cnn(C(C)(C)C)c(=O)c3Cl)o2)cc1 | 40.18 | – | – | – |
| CC(C)(C)n1ncc(OCc2nnc(-c3ccc(Cl)cc3)o2)c(Cl)c1=O | 46.73 | – | – | – |
| COc1ccc(-c2nnc(COc3cnn(C(C)(C)C)c(=O)c3Cl)o2)cc1 | 38.45 | – | – | – |
| CC(C)(C)n1ncc(OCc2nnc(-c3cccc(F)c3)o2)c(Cl)c1=O | 51.67 | 38.4 | 8.7 | 22.6 |
| C/C=C(\C)C(=O)O[C@H]1C[C@@H](OC(C)=O)[C@@]2(C(=O)OC)CO[C@H]3[C@@H](O)[C@@](C)([C@]45O[C@@]4(C)[C@@H]4C[C@H]5O[C@@H]5OC=C[C@@]54O)[C@H]4[C@]1(CO[C@]4(O)C(=O)OC)[C@@H]32 [AZADIRACHTIN A] | 59.9 | 22 | 1.2 | 7.8 |
